In general, pIC50 refers to −log10 of the IC50, conventionally taken in molar units.

This is an account of results in ChEMBL document CHEMBL1765049, “Inhibitory properties of 2-substituent-1H-benzimidazole-4-carboxamide derivatives against enteroviruses” (Bioorg Med Chem, 2011).

pIC50: −log10 of the molar value.

Data set [1] has as its system Coxsackievirus B3. The experiment in a line: Antiviral activity against Coxsackievirus B3 infected in african green monkey Vero cells assessed as inhibition of viral growth after 24 hrs by Reed-Muench method. The note with it: Enterovirus B. In kind it is functional, organism-based. An outline of the steps:
(§1)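 Vero cells were seeded and after 24 h exposed to virus for 2 h. Compounds were then added after being dissolved in DMSO and diluted in culture medium. Cell-control and virus-control wells were run alongside. Cytopathic effect was scored once the virus wells exceeded grade 4. The 50% inhibitory concentration of virus growth was calculated by the Reed–Muench method.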

Data set [2] deals with Coxsackievirus B6. The data set can be described thus: Antiviral activity against Coxsackievirus B6 infected in african green monkey Vero cells assessed as inhibition of viral growth after 24 hrs by Reed-Muench method. In kind it is functional, organism-based. The note with it: Enterovirus B. An outline of the steps:
as §1

The test system of data set [3] is Coxsackievirus A16. The data set can be described thus: Antiviral activity against Coxsackievirus A16 infected in african green monkey Vero cells assessed as inhibition of viral growth after 24 hrs by Reed-Muench method. It counts as functional, cell-based. The note with it: for pIC50: Enterovirus A, Vero, 24 h, read-out: IC50. The essentials: as §1
Data set [4] concerns Enterovirus A71. The experiment in a line: Antiviral activity against Human enterovirus 71 infected in african green monkey Vero cells assessed as inhibition of viral growth after 24 hrs by Reed-Muench method. It counts as functional, organism-based. The note with it: Enterovirus A. An outline of the steps:
as §1

Data set [5] can be described thus: (§2) Cytotoxicity against african green monkey Vero cells. It counts as cell-based. The note with it: chlorocebus sabaeus, Vero cells; read-out: TC50 (the source's name). The essentials: (§3)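 TC50 is the compound concentration killing 50% of Vero cells (inhibiting cell growth by 50%). Compounds were dissolved in DMSO and diluted in medium, then added to seeded Vero cells. Cell wells were examined when cytopathic effect in virus-infected control wells exceeded grade 4.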

Data set [6] in a line: Selectivity index, ratio of TC50 for african green monkey Vero cells to IC50 for Coxsackievirus B3. In kind it is toxicity, cell-based. Particulars: read-out: Selectivity Index; call rule not given here. The essentials:
(§4)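 Selectivity index is calculated as TC50 in Vero cells divided by the antiviral IC50 against the named enterovirus. Both values come from the same Vero cytopathic-effect assay, with compounds dissolved in DMSO and diluted in medium.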

Data set [7] can be described thus: Selectivity index, ratio of TC50 for african green monkey Vero cells to IC50 for Coxsackievirus B6. In kind it is toxicity, cell-based. Particulars: read-out: Selectivity Index. The essentials: as §4
A short description of data set [8]: Selectivity index, ratio of TC50 for african green monkey Vero cells to IC50 for Coxsackievirus A16. In kind it is toxicity, cell-based. Particulars: read-out: Selectivity Index. An outline of the steps:
as §4

The nature of data set [9]: Selectivity index, ratio of TC50 for african green monkey Vero cells to IC50 for Human enterovirus 71. The note with it: read-out: Selectivity Index. It counts as toxicity, cell-based. An outline of the steps: as §4
Data set [10] concerns Vero. The description is as §2. It counts as cell-based. The note with it: chlorocebus sabaeus, vero. The essentials: as §3
In data set [11] the test system is Enterovirus A71. The experiment in a line: Antiviral activity against Human enterovirus 71 infected in african green monkey Vero cells assessed as inhibition of viral growth after 48 hrs by Reed-Muench method. In kind it is functional, organism-based. The note with it: Enterovirus A. The essentials:
as §1

On to `NC(=O)c1ncn([C@@H]2O[C@H](CO)[C@@H](O)[C@H]2O)n1` [RIBAVIRIN], for which the negative-log IC50 (pIC50) in data set [1] is 2.77; in [2] it was 3.04; in data set [3], 2.39; in data set [4], 2.63. Moreover, in data set [5], the CC50 was determined as 8190 µM.

Consider `COc1ccc(-c2nc3c(C(=O)Nc4cnc(Cl)cn4)cccc3[nH]2)c(OC)c1OC`, for which the pIC50 in [1] was 4.76; in [2] it was 4.77; in data set [3], 4.77; in data set [4] it was 4.77. For the same compound, the CC50 in data set [5] turned out to be 65.2 µM. Further, the selectivity ratio was determined as 3.8 in [6], 3.9 in [7], 3.9 in [8] and 3.9 in data set [9].

For `COc1ccc(-c2nc3c(C(=O)Nc4ccccc4F)cccc3[nH]2)cc1OC`, the pIC50 in data set [1] and in [3] was 5.46 each time. The CC50 in [5] came to 24.5 µM. For the same compound, the selectivity ratio in [6] and in data set [8] was 7 each time.

`COc1ccc(-c2nc3c(C(=O)N[C@H](CO)[C@H](O)c4ccc([N+](=O)[O-])cc4)cccc3[nH]2)c(OC)c1OC`: the pIC50 is 5.33 in data set [1], 5.33 in data set [2], 5.33 in data set [3] and 5.43 in data set [4]. In addition, in data set [5], the CC50 is 9.85 µM. Further, the selectivity ratio in [6] came to 2; in data set [7] it was 2.1; in [8], 2.1; in data set [9] it was 2.7.

Consider `COc1ccc(-c2nc3c(C(=O)N[C@H](CO)[C@H](O)c4ccc([N+](=O)[O-])cc4)cccc3[nH]2)cc1OC`, for which the negative-log IC50 (pIC50) in [3] was 5.08. Besides, the CC50 in data set [5] was 14.5 µM. Further, the selectivity ratio in data set [8] was determined as 1.7.

Take `COc1ccc(-c2nc3c(C(=O)NCCCO)cccc3[nH]2)cc1OC`: the negative-log IC50 (pIC50) was 4.76 in data set [1], 4.92 in [2], 4.68 in data set [3] and 4.68 in [4]. Moreover, in data set [5], the CC50 was found to be 46 µM. The selectivity ratio in [6] stood at 2.7; in data set [7], 3.6; in data set [8] it was 2.1; in data set [9] it was 2.7.

In the case of `COc1ccc(-c2nc3c(C(=O)Nc4c[nH]cn4)cccc3[nH]2)cc1OC`, in data set [3], the pIC50 is 3.99. In data set [5], the CC50 is 306 µM. In [8], the selectivity ratio stood at 3.

On to `COc1ccc(-c2nc3c(C(=O)Nc4cnc(Cl)cn4)cccc3[nH]2)cc1OC`, for which the negative logarithm of the IC50 (pIC50) in data set [1], in data set [2], in data set [3] and in [4] was 4.74 in each case. For the same compound, the CC50 in data set [5] came out at 78.3 µM. Besides, the selectivity ratio in data set [6], in data set [7], in data set [8] and in data set [9] was 4.3 in each case.

With `COc1ccc(-c2nc3c(C(=O)NCCCO)cccc3[nH]2)c(OC)c1OC`, the pIC50 in data set [1] was 4.71; in data set [2] it was 4.72; in data set [3] it was 4.72; in data set [4] it was 4.83. Also, the CC50 in [5] was 40 µM. In addition, the selectivity ratio in [6] turned out to be 2.1; in data set [7], 2.7; in data set [8], 2.1; in [9], 2.7.

As to `COc1ccc(-c2nc3c(C(=O)Nc4nc5ccccc5[nH]4)cccc3[nH]2)cc1OC`, the pIC50 in data set [3] was 5.00. Besides, the CC50 in [5] was 51.8 µM. Moreover, in data set [8], the selectivity ratio worked out at 5.2.

For `COc1ccc(-c2nc3c(C(=O)Nc4nc5ccccc5[nH]4)cccc3[nH]2)c(OC)c1OC`, the negative-log IC50 (pIC50) in data set [1] was 4.77; in data set [2] it was 4.78; in data set [3] it was 4.78; in [4] it was 4.78. For the same compound, the CC50 in data set [5] is 29 µM. Moreover, the selectivity ratio in [6], in [7], in data set [8] and in data set [9] was 1.7 throughout.

Consider `CCC(CC)NC(=O)c1cccc2[nH]c(-c3ccc(OC)c(OC)c3OC)nc12`, for which the negative logarithm of the IC50 (pIC50) in data set [1], in [2], in [3] and in [4] was 4.73 each time. For the same compound, in [5], the CC50 came out at 32.3 µM. The selectivity ratio in data set [6] was determined as 1.7; in [7], 1.7; in data set [8] it was 1.7; in [9] it was 1.73.

For `COc1ccc(-c2nc3c(C(=O)Nc4nc(C#N)c(C#N)[nH]4)cccc3[nH]2)cc1OC`, the pIC50 in data set [3] was 5.00. Also, the CC50 in data set [5] was 43.1 µM. The selectivity ratio in data set [8] came to 4.3.

As to `COc1ccc(-c2nc3c(C(=O)Nc4ccccc4F)cccc3[nH]2)c(OC)c1OC`, the results for the pIC50 in [1] and in data set [3] were 5.01 and 4.77, respectively. Besides, the CC50 in data set [5] turned out to be 37.8 µM. The selectivity ratio in data set [6] was determined as 3.9; in data set [8], 3.

`COc1ccc(-c2nc3c(C(=O)Nc4ncc[nH]4)cccc3[nH]2)cc1OC`: the IC50 entry in [3] (vero) was “Not Active”. In [10], the TC50 result is “Not Active”.

Consider `COc1ccc(-c2nc3c(C(=O)Nc4cnccn4)cccc3[nH]2)cc1OC`, for which the pIC50 in data set [3] was 4.48. Moreover, in data set [5], the CC50 came to 98.8 µM. Moreover, the selectivity ratio in [8] came out at 3.

Regarding `CCC(CC)NC(=O)c1cccc2[nH]c(-c3ccc(OC)c(OC)c3)nc12`, the pIC50 in data set [1] is 6.15; in data set [2], 6.13; in data set [3] it was 6.13; in data set [4], 6.13. Also, the CC50 in data set [5] amounted to 2.23 µM. Moreover, the selectivity ratio in data set [6], in data set [7], in data set [8] and in [9] was 3 in each case.

As for `COc1ccc(-c2nc3c(C(=O)Nc4ncccc4O)cccc3[nH]2)cc1OC`, in data set [3], the negative logarithm of the IC50 (pIC50) is 4.50. Also, in data set [5], the CC50 was 164 µM. Further, in data set [8], the selectivity ratio came to 5.2.

Turning to `O=C(N[C@H](CO)[C@H](O)c1ccc([N+](=O)[O-])cc1)c1cccc2[nH]c(-c3ccccn3)nc12`, the negative logarithm of the IC50 (pIC50) in [1] and in data set [11] was 5.39 throughout. In data set [5], the CC50 stood at 1330 µM. Also, the selectivity ratio in [6] and in data set [9] was 328 each time.

For `O=C(Nc1ccccc1)c1cccc2[nH]c(-c3cccnc3)nc12`, the negative-log IC50 (pIC50) in data set [1] is 5.43. Besides, the CC50 in [5] came out at 34.2 µM. Moreover, the selectivity ratio in data set [6] worked out at 9.2.
